Sampled rows, rich in hits. Any-hit rate of the full collection: about 1.1%.
hiPSC survival: enhancers of human iPSC single-cell survival. hiPSC single-cell survival, ATPlite luminescence; 100% = ROCK inhibitor wells, 0% = DMSO. survival enhancement, % at 20 µM. 360,000 tested, 0.044% active. AID 602274; in the data active means survival enhancement above about 18%;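 further: cells exposed to compounds for 16 hours before the ATP read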
ABCB6 inh MLPCN: blocks the human ABCB6 transporter; Q9NP58; K562-ABCB6 porphyrin accumulation, flow cytometry, 1 h; hits give low values; fluorescence ratio to DMSO, % at 10 µM; 360,000 tested, 0.19% active; AID 602162;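 active means fluorescence ratio to DMSO below 75%, the collection mean minus 3 SD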;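 further: signal is porphyrin accumulated inside mitochondria; 100% equals median channel fluorescence of DMSO control wells; lower ratio means ABCB6 inhibition with less porphyrin fluorescence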
Target sequence (Q9NP58 whole entry, looked up): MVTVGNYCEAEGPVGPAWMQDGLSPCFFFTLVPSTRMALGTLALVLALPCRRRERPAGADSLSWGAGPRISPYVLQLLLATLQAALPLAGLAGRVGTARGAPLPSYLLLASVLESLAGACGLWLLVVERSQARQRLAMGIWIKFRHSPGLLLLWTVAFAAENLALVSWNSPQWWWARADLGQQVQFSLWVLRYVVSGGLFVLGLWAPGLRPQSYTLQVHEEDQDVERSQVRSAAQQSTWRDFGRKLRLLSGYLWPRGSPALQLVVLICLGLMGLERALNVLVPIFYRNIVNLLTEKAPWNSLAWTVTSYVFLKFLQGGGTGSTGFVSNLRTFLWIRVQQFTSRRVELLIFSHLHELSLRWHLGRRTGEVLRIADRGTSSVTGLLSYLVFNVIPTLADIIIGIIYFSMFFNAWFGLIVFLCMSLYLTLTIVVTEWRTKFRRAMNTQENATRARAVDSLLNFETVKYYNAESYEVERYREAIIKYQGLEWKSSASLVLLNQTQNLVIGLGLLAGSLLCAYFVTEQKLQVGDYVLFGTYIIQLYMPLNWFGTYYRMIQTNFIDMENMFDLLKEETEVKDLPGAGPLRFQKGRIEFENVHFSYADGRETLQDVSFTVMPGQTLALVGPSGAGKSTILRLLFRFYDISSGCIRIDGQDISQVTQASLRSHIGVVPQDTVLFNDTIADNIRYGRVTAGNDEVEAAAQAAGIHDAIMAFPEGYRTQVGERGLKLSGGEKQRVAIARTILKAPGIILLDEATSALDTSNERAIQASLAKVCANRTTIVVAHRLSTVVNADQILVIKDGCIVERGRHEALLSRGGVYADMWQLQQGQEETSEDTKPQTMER
FAS TE block: blocks the thioesterase domain of human fatty acid synthase; 360,000 tested, 0.67% active; inhibition, % at 15 µM; recombinant FAS-TE, OMFH fluorogenic substrate, fluorescence endpoint; P49327; AID 602261;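 active means compounds whose normalised, plate-corrected inhibition of enzyme fluorescence in the single-dose primary screen is 50% or more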;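 further: 0% = DMSO with enzyme and 100% = substrate without enzyme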
SENP1 FRET inh: inhibitors of human SENP1 SUMO protease catalytic domain. Q9P0U3. recombinant SENP1 catalytic domain, CyPet-SUMO1-YPet FRET cleavage. inhibition, % at 10 µM. 360,000 tested, 0.21% active. AID 624204;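 active means inhibition at least 30% at 10 µM, raw YFP signal under a set limit, fluorescence ratio 0.5 to 1.5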;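 further: 0% = enzyme with DMSO and 100% = no enzyme wells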
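material = recombinant human SENP1 catalytic domain, His6-tagged | quantity = 20 pM enzyme | reagent = 25 nM SUMO1 FRET substrate | compound dosing = 10 µM single point, 0.5% DMSO | timing = 50 min enzyme reaction, room temperature, light-protected | detection = FRET, CFP and YFP emission | control set = no-enzyme low, enzyme-DMSO high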
ABCB6 inh CP1: human ABCB6 transporter inhibition; shares compounds with ABCB6 inh MLPCN; K562-ABCB6 porphyrin accumulation, flow cytometry, 1 h; hits give low values; ratio response (% of DMSO), % at 10 µM; 700 tested, under 10 active; AID 602430;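 active means repeat-averaged ratio response below 75% of DMSO, the collection mean minus 3 SD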;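 further: median porphyrin fluorescence at 575 nm with 488 nm excitation from mitochondria; lower ratio means less porphyrin signal so ABCB6 inhibition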
* hit, by the source's call; / = no result shown.

SMILES | hiPSC survival | ABCB6 inh MLPCN | FAS TE block | SENP1 FRET inh | ABCB6 inh CP1
O=C(O)CCC(=O)c1ccc(C2CCCCCC2)cc1 | 0.7 | 94.0 | -2.2 | 2.5 | /
COc1ccc(Oc2nnc(-c3ccc(C)cc3)c3ccccc23)cc1 | 1.2 | 100.0 | 1.5 | 1.5 | /
Cc1cc(C)c(NC(=O)CCCn2c(=O)oc3ccccc32)c(C)c1 | -0.2 | 101.0 | -6.0 | 3.1 | /
COc1ccccc1Cn1nnc2c(=O)[nH]c(C3CCN(C(=O)c4ccc(C)cc4)CC3)nc21 | 9.5 | 112.0 | -5.8 | 0.8 | 100.0
NC(=O)c1ccc(NC(=O)COC(=O)c2cc([N+](=O)[O-])ccc2N2CCOCC2)cc1 | 0.6 | 103.0 | 36.4 | -3.0 | /
COCCN(C(=O)COC(=O)Cc1coc2cc3c(cc12)CCC3)c1c(N)n(Cc2ccccc2)c(=O)[nH]c1=O | -0.5 | 93.0 | 10.6 | -2.7 | /
O=C(NC(Cc1ccccc1)C(=O)N1CCc2ccccc2C1)c1ccccc1 (stereo not drawn) | 0.8 | 93.0 | 8.8 | -1.1 | /
Cn1cccc1/C=N/N1CCN(c2ccccc2)CC1 | 1.4 | 96.0 | -1.7 | 1.2 | /
Cn1nc(CC(=O)N2CCN(c3ccccc3)CC2)c2ccccc2c1=O | 1.2 | 84.0 | 1.7 | 0.7 | /
O=C(c1ccco1)N1CCC(c2nc3c(nnn3Cc3c(Cl)cccc3Cl)c(=O)[nH]2)CC1 | -0.5 | 97.0 | 3.4 | -0.5 | 103.0
CCOC(=O)CNC(=O)CCc1nnc2ccc(N3CCC(C)CC3)nn12 | 1.0 | 98.0 | 0.0 | -0.5 | 99.0
O=C(Nc1cccc(Cl)c1)NC1CCN(C2CCCCC2)C1 (stereo not drawn) | -0.8 | 47.0* | -6.6 | 2.0 | 100.0
O=C(CCCn1cnc([N+](=O)[O-])n1)Nc1cccc(Cl)c1Cl | -0.9 | 72.0* | 10.0 | 1.4 | 104.0
CC1CCN(c2ccc3nnc(CCC(=O)N4CCN(c5ccccc5F)CC4)n3n2)CC1 | -0.7 | 96.0 | 5.3 | 3.2 | /
O=C(Nc1cccc(-c2cnc3ccccc3n2)c1)C1CC(=O)N(c2ccccc2)C1 (stereo not drawn) | -0.2 | 87.0 | 2.2 | 1.8 | /
Cc1cc(-n2cnnn2)cc(C)c1S(=O)(=O)N(C)c1ccccc1 | -0.3 | 93.0 | 13.7 | -0.8 | /
CCn1c(SCC(=O)N(C)c2c(N)n(Cc3ccccc3)c(=O)[nH]c2=O)nnc1-c1cccs1 | -2.0 | 100.0 | -5.2 | 0.2 | /
CC(C)=CCOc1ccc2c(C)c(CCC(=O)N3C[C@H]4C[C@@H](C3)c3cccc(=O)n3C4)c(=O)oc2c1C | 0.2 | 98.0 | -3.8 | -11.5 | /
CCOc1ccc(NC(=O)CCc2nnc3ccc(N4CCC(C)CC4)nn23)cc1 | 0.2 | 101.0 | 4.7 | -1.0 | /
O=C1c2ccccc2C(=O)N1CCc1csc(-c2cccc(F)c2)n1 | 4.3 | 72.0* | 25.1 | 3.6 | 98.0
COc1ccc(N2CCN(C(=O)CCCCCn3c(=S)[nH]c4ccc(N5CCOCC5)cc4c3=O)CC2)cc1 | -0.6 | 73.0* | 17.0 | -57.1 | 96.0
CCN1CCN(C(=O)c2ccc3c(=O)n(Cc4ccccc4OC)c(=S)[nH]c3c2)CC1 | -2.5 | 69.0* | -6.3 | -0.2 | 102.0
CCOC(=O)C1CCN(C(=O)CCc2nnc3ccc(N4CCC(C)CC4)nn23)CC1 | -0.4 | 99.0 | 17.0 | 0.6 | 100.0
Cc1ccc(Sc2nc(C)c([N+](=O)[O-])c(C)c2C#N)cc1 | -0.1 | 95.0 | 44.1 | 1.2 | /
COc1cc(Cn2c3ccc(NC(=O)CCc4cccnc4)cc3c(=O)n2C)ccc1F | -2.1 | 93.0 | -8.1 | 6.8 | /
SMILES | hiPSC survival | ABCB6 inh MLPCN | FAS TE block | SENP1 FRET inh | ABCB6 inh CP1
COc1ccc(NC(=O)CC2(CC(=O)O)CCCC2)cn1 | 0.9 | 93.0 | -2.3 | -0.2 | /
CCC(CO)Nc1nc2ccc(Cl)cc2c2ccccc12 (stereo not drawn) | -0.3 | 97.0 | 11.3 | 1.3 | /
Cc1ccc(S(=O)(=O)N(C)C[C@@H]2OCCCC[C@@H](C)Oc3ccc(NS(=O)(=O)c4c(C)noc4C)cc3C(=O)N([C@H](C)CO)C[C@@H]2C)cc1 | 1.8 | 97.0 | 9.0 | 0.8 | /
CC1=C([N+](=O)[O-])C(c2ccccc2C(F)(F)F)NC(=O)N1C (stereo not drawn) | 0.5 | 96.0 | -3.3 | 0.8 | /
O=C(CSc1ccc2ccccc2c1Br)Nc1cccc(S(=O)(=O)NC2=NCCCCC2)c1 | -1.9 | 67.0* | 16.6 | 0.8 | 99.0
Cc1sc(NC(=O)Cc2ccc3c(c2)OCO3)nc1-c1ccc2c(c1)CCN2C(=O)c1ccc(F)cc1 | 0.9 | 90.0 | 15.1 | -5.4 | /
Cc1ccc(C(=O)N2CC(=O)Nc3ccc(F)cc3C2c2ccccc2)cc1[N+](=O)[O-] (stereo not drawn) | -1.6 | 99.0 | 25.4 | 2.6 | /
Cc1nc2sccn2c(=O)c1S(=O)(=O)Nc1cccc(Cl)c1C | -0.3 | 93.0 | 3.1 | 1.0 | /

Screening results as filed in PubChem.
